# Measurements as given in ChEMBL document CHEMBL1138464, “Synthesis, conformation, and biological characterization of a sugar derivative of morphine that is a potent, long-lasting, and nontolerant antinociceptive” (J Med Chem, 2009).
# Calls of active or inactive are those of the source.
# Legend:
# [1] = molecular target: Mu-type opioid receptor (Rattus norvegicus) (UniProt P33535); conditions: HEK293
# Rattus norvegicus [2] = experiment: Antinociceptive activity in Sprague-Dawley rat assessed as effect on mechanical nociceptive threshold at 1 to 5 mg/kg, ip after 30 mins by paw pressure test; assay type: functional, organism-based
# Procedure, shortened: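 Male Sprague-Dawley rats, drug given ip in saline. Paw pressure test run before tail flick in each animal. Operator blinded to treatment. Rats with pre-drug responses above 75% of cut-off excluded. Read-out taken 30 min post-injection. Statistics by Mann-Whitney U-test.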
# Rattus norvegicus [3] = experiment: Antinociceptive activity in Sprague-Dawley rat assessed as duration of antinociception at 5 mg/kg, ip by tail flick test; assay type: functional; conditions: route intraperitoneal
# Procedure, shortened: (§1)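 Male Sprague-Dawley rats, housed singly at 21 °C on a 12 h light-dark cycle, tested in the light phase. Drug given ip in saline (100-500 µL). Tail flick: radiant heat from a 300 W bulb focused on the tail tip, withdrawal latency recorded. Pre-drug responders above 75% of cut-off excluded. Testing was blinded. Results are %MPE at 15 and 30 min and duration (h), mean of 12 animals, Mann-Whitney U-test.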
# Rattus norvegicus [4] = experiment: Antinociceptive activity in Sprague-Dawley rat at 5 mg/kg, ip after 15 mins by tail flick test; assay type: functional; conditions: route intraperitoneal
# Procedure, shortened: as §1
# Rattus norvegicus [5] = experiment: Antinociceptive activity in Sprague-Dawley rat at 5 mg/kg, ip after 30 mins by tail flick test; assay type: functional; conditions: for MPE: route intraperitoneal
# Procedure, shortened: as §1
# Rattus norvegicus [6] = experiment: Antinociceptive activity in Sprague-Dawley rat at 1 mg/kg, ip after 30 mins by tail flick test; assay type: functional; conditions: for MPE: route intraperitoneal
# Procedure, shortened: as §1
# Rattus norvegicus [7] = experiment: Toxicity in Sprague-Dawley rat assessed as depression of heart rate at 5 mg/kg, iv administered for 60 secs measured for 30 mins; assay type: organism-based; design: dose 5 mg/kg, route intravenous; conditions: in vivo, 0.5 h
# Procedure, shortened: (§2)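 Male Sprague-Dawley rats (250-300 g) under urethane anaesthesia (1.25 g/kg ip), kept at 37 °C, tracheotomised, with carotid and jugular cannulae. After ≥1 h stabilisation and a saline infusion, drug was given iv in saline over 60 ± 20 s. MAP, SAP, DAP and HR recorded for 30 min as % change from time zero. Student's t test and Newman-Keuls.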
# Rattus norvegicus [8] = experiment: Toxicity in Sprague-Dawley rat assessed as depression of mean arterial blood pressure at 5 mg/kg, iv administered for 60 secs measured for 30 mins; assay type: organism-based; design: dose 5 mg/kg, route intravenous; conditions: in vivo, 0.5 h
# Procedure, shortened: as §2
# Rattus norvegicus [9] = experiment: Toxicity in Sprague-Dawley rat assessed as depression of mean arterial blood pressure at 1 mg/kg, iv administered for 60 secs measured for 30 mins; assay type: organism-based; design: dose 1 mg/kg, route intravenous; conditions: in vivo, 0.5 h
# Procedure, shortened: as §2
# Rattus norvegicus [10] = experiment: Antinociceptive activity in Sprague-Dawley rat at 0.02 mg/kg, ip after 15 mins by tail flick test; assay type: functional; conditions: route intraperitoneal
# Procedure, shortened: as §1
# Rattus norvegicus [11] = experiment: Antinociceptive activity in Sprague-Dawley rat at 0.2 mg/kg, ip after 30 mins by tail flick test; assay type: functional; conditions: route intraperitoneal
# Procedure, shortened: as §1
# Rattus norvegicus [12] = experiment: Antinociceptive activity in Sprague-Dawley rat at 0.05 mg/kg, ip after 30 mins by tail flick test; assay type: functional; conditions: route intraperitoneal
# Procedure, shortened: as §1
# Rattus norvegicus [13] = experiment: Antinociceptive activity in Sprague-Dawley rat assessed as duration of antinociception at 0.2 mg/kg, ip by tail flick test; assay type: functional; conditions: route intraperitoneal
# Procedure, shortened: as §1
# Rattus norvegicus [14] = experiment: Antinociceptive activity in Sprague-Dawley rat assessed as duration of antinociception at 0.1 mg/kg, ip by tail flick test; assay type: functional; conditions: route intraperitoneal
# Procedure, shortened: as §1
# Rattus norvegicus [15] = experiment: Antinociceptive activity in Sprague-Dawley rat at 0.1 mg/kg, ip administered once daily for 9 days measured daily after 30 mins by tail flick test; assay type: functional; conditions: route intraperitoneal
# Procedure, shortened: (§3)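 Separate groups of male Sprague-Dawley rats (250-300 g) dosed ip once daily for 9 consecutive days. Tail flick latency (radiant heat to tail tip) measured daily 30 min after each injection. Response expressed as %MPE.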
# Rattus norvegicus [16] = experiment: Antinociceptive activity in ip dosed Sprague-Dawley rat at after 30 mins by tail flick test; assay type: functional, organism-based
# Procedure, shortened: as §1
# Rattus norvegicus [17] = experiment: Antinociceptive activity in Sprague-Dawley rat assessed as duration of antinociception at 1 mg/kg, ip by tail flick test; assay type: functional; conditions: route intraperitoneal
# Procedure, shortened: as §1
# Rattus norvegicus [18] = experiment: Antinociceptive activity in Sprague-Dawley rat assessed as duration of antinociception at 0.05 mg/kg, ip by tail flick test; assay type: functional; conditions: route intraperitoneal
# Procedure, shortened: as §1
# Rattus norvegicus [19] = experiment: Antinociceptive activity in Sprague-Dawley rat assessed as duration of antinociception at 0.5 mg/kg, ip by tail flick test; assay type: functional; conditions: route intraperitoneal
# Procedure, shortened: as §1
# Rattus norvegicus [20] = experiment: Antinociceptive activity in Sprague-Dawley rat at 0.05 mg/kg, ip after 15 mins by tail flick test; assay type: functional; conditions: route intraperitoneal
# Procedure, shortened: as §1
# Rattus norvegicus [21] = experiment: Antinociceptive activity in Sprague-Dawley rat at 0.02 mg/kg, ip after 30 mins by tail flick test; assay type: functional; conditions: route intraperitoneal
# Procedure, shortened: as §1
# Rattus norvegicus [22] = experiment: Antinociceptive activity in Sprague-Dawley rat at 0.1 mg/kg, ip after 30 mins by tail flick test; assay type: functional; conditions: route intraperitoneal
# Procedure, shortened: as §1
# Rattus norvegicus [23] = experiment: Antinociceptive activity in Sprague-Dawley rat at 0.01 mg/kg, ip after 30 mins by tail flick test; assay type: functional; conditions: route intraperitoneal
# Procedure, shortened: as §1
# Rattus norvegicus [24] = experiment: Antinociceptive activity in Sprague-Dawley rat at 1 mg/kg, ip administered once daily for 9 days measured daily after 30 mins by tail flick test; assay type: functional; conditions: route intraperitoneal
# Procedure, shortened: as §3
# Rattus norvegicus [25] = experiment: Antinociceptive activity in Sprague-Dawley rat assessed as duration of antinociception at 0.01 mg/kg, ip by tail flick test; assay type: functional; conditions: route intraperitoneal
# Procedure, shortened: as §1
# Rattus norvegicus [26] = experiment: Antinociceptive activity in Sprague-Dawley rat assessed as duration of antinociception at 0.02 mg/kg, ip by tail flick test; assay type: functional; conditions: route intraperitoneal
# Procedure, shortened: as §1
# Rattus norvegicus [27] = experiment: Antinociceptive activity in Sprague-Dawley rat at 0.5 mg/kg, ip after 15 mins by tail flick test; assay type: functional; conditions: route intraperitoneal
# Procedure, shortened: as §1
# Rattus norvegicus [28] = experiment: Antinociceptive activity in Sprague-Dawley rat at 0.01 to 5 mg/kg, ip by tail flick test in presence of naloxone; assay type: functional, organism-based
# Procedure, shortened: (§4)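 Antinociception in male Sprague-Dawley rats given drug ip in saline and measured by tail flick or paw pressure. Reversal tested with naloxone, stated as 5 mg/kg ip in the table footnote and as 0.1 mg/kg in the text.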
# Rattus norvegicus [29] = experiment: Antinociceptive activity in Sprague-Dawley rat at 0.5 mg/kg, ip after 30 mins by tail flick test; assay type: functional; conditions: route intraperitoneal
# Procedure, shortened: as §1
# Rattus norvegicus [30] = experiment: Antinociceptive activity in Sprague-Dawley rat at 5 mg/kg, ip administered once daily for 9 days measured daily after 30 mins by tail flick test; assay type: functional; conditions: route intraperitoneal
# Procedure, shortened: as §3
# Rattus norvegicus [31] = experiment: Antinociceptive activity in Sprague-Dawley rat at 1 mg/kg, ip after 15 mins by tail flick test; assay type: functional; conditions: route intraperitoneal
# Procedure, shortened: as §1
# Rattus norvegicus [32] = experiment: Antinociceptive activity in Sprague-Dawley rat at 0.2 mg/kg, ip after 15 mins by tail flick test; assay type: functional; conditions: route intraperitoneal
# Procedure, shortened: as §1
# Rattus norvegicus [33] = experiment: Toxicity in Sprague-Dawley rat assessed as depression of heart rate at 1 mg/kg, iv administered for 60 secs measured for 30 mins; assay type: organism-based; design: dose 1 mg/kg, route intravenous; conditions: in vivo, 0.5 h
# Procedure, shortened: as §2
# Rattus norvegicus [34] = experiment: Antinociceptive activity in Sprague-Dawley rat at 0.1 mg/kg, ip after 15 mins by tail flick test; assay type: functional; conditions: route intraperitoneal
# Procedure, shortened: as §1
# Rattus norvegicus [35] = experiment: Antinociceptive activity in Sprague-Dawley rat at 0.05 mg/kg, ip administered once daily for 9 days measured daily after 30 mins by tail flick test; assay type: functional; conditions: route intraperitoneal
# Procedure, shortened: as §3
# Rattus norvegicus [36] = species: Rattus norvegicus; experiment: Toxicity in Sprague-Dawley rat assessed as body weight loss; assay type: organism-based; conditions: in vivo
# Rattus norvegicus [37] = experiment: Antinociceptive activity in Sprague-Dawley rat assessed as effect on mechanical nociceptive threshold at 1 to 5 mg/kg, ip by paw pressure test in presence of naloxone; assay type: functional, organism-based
# Procedure, shortened: as §4
# Sequence of Mu-type opioid receptor (Rattus norvegicus) (P33535 whole entry): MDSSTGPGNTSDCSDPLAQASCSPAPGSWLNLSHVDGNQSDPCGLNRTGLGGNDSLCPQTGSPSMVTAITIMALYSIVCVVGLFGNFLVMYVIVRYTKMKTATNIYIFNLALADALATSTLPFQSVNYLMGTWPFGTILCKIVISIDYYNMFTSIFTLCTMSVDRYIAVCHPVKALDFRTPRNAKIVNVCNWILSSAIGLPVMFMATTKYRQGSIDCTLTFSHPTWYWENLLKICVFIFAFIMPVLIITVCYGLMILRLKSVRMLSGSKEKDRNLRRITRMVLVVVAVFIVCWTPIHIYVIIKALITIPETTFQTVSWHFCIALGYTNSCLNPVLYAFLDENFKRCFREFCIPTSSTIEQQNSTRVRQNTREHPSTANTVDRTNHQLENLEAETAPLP
smiles,measurement,setting,value
CN1CC[C@]23c4c5ccc(O)c4O[C@H]2[C@@H](O)C=C[C@H]3[C@H]1C5,KiH,[1],2.5 nM
same,KiL,[1],113 nM
same,Activity,Rattus norvegicus [2],Active
CN1CC[C@]23c4c5ccc(O)c4O[C@H]2[C@@H](O)C=C[C@H]3[C@H]1C5.CN1CC[C@]23c4c5ccc(O)c4O[C@H]2[C@@H](O)C=C[C@H]3[C@H]1C5.O=S(=O)(O)O,Time,Rattus norvegicus [3],2.5 h
same,MPE,Rattus norvegicus [4],45%
same,MPE,Rattus norvegicus [5],72%
CN1CC[C@]23c4c5ccc(O)c4O[C@H]2[C@@H](O)C=C[C@H]3[C@H]1C5 [MORPHINE],MPE,Rattus norvegicus [6],35%
same,Activity,Rattus norvegicus [7],Toxic
same,Activity,Rattus norvegicus [8],Toxic
same,Activity,Rattus norvegicus [9],Non-toxic
CN1CC[C@]23c4c5ccc(O)c4O[C@H]2[C@@H](O[C@H]2O[C@H](CO)[C@@H](O)[C@H](O)[C@@H]2O)C=C[C@H]3[C@H]1C5,Time,Rattus norvegicus [3],5 h
same,MPE,Rattus norvegicus [10],19%
same,MPE,Rattus norvegicus [11],100%
same,MPE,Rattus norvegicus [12],84%
same,Time,Rattus norvegicus [13],5 h
same,MPE,Rattus norvegicus [6],100%
same,Time,Rattus norvegicus [14],5 h
same,Activity,Rattus norvegicus [15],100%
same,IC50,Rattus norvegicus [16],0.02 mg/kg
same,Time,Rattus norvegicus [17],5 h
same,Time,Rattus norvegicus [18],5 h
same,Time,Rattus norvegicus [19],5 h
same,MPE,Rattus norvegicus [20],56%
same,KiH,[1],1.7 nM
same,KiL,[1],55 nM
same,MPE,Rattus norvegicus [21],51%
same,MPE,Rattus norvegicus [22],100%
same,MPE,Rattus norvegicus [23],22%
same,MPE,Rattus norvegicus [24],100%
same,Time,Rattus norvegicus [25],2 h
same,MPE,Rattus norvegicus [4],83%
same,Time,Rattus norvegicus [26],3.5 h
same,MPE,Rattus norvegicus [27],54%
same,Activity,Rattus norvegicus [2],Active
same,Activity,Rattus norvegicus [28],inactive
same,MPE,Rattus norvegicus [29],100%
same,MPE,Rattus norvegicus [30],100%
same,MPE,Rattus norvegicus [31],56%
same,MPE,Rattus norvegicus [32],57%
same,MPE,Rattus norvegicus [5],100%
same,Activity,Rattus norvegicus [33],Non-toxic
same,MPE,Rattus norvegicus [34],50%
same,MPE,Rattus norvegicus [35],55%
same,Activity,Rattus norvegicus [9],Non-toxic
same,Activity,Rattus norvegicus [36],Non-toxic
same,Activity,Rattus norvegicus [37],inactive
CN1CC[C@]23c4c5ccc(O)c4O[C@H]2[C@@H](O[C@@H]2O[C@H](C(=O)O)[C@@H](O)[C@H](O)[C@H]2O)C=C[C@H]3[C@H]1C5,Activity,Rattus norvegicus [6],Active
same,Activity,Rattus norvegicus [2],Active
same,Activity,Rattus norvegicus [5],Active
